The text below walks through data of ChEMBL document CHEMBL4411311, “Exploration of novel macrocyclic dipeptide N-benzyl amides as proteasome inhibitors” (Eur J Med Chem, 2019).

Series [1] is described as follows: Inhibition of human peripheral blood derived 20s immunoproteasome beta2 trypsin-like activity using […] as substrate preincubated for 15 mins followed by substrate addition and measured after 60 mins by fluorescence assay.
Series [2] has as its system MM1.S. The series is described as follows: Antiproliferative activity against human MM1S cells after 72 hrs by MTS assay. It is filed as functional, cell-based. Summed up: (§1)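 Cells kept at 37 °C in humidified 5% CO₂. RPMI 8226 and MM.1S were grown in RPMI-1640 with 10% FBS plus penicillin/streptomycin. Seeding per well was 5 × 10³ (RPMI 8226), 3 × 10⁴ (MM.1S) or 8 × 10³ (MV-4-11). Cells were treated with DMSO vehicle or graded concentrations, then given MTS/PMS for 2-4 h at 37 °C. OD read at 490 nm minus 690 nm background. Growth inhibition = (A_control − A_sample)/A_control; IC50 from variable-slope sigmoidal nonlinear fit.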
In general terms: Tetrazolium dyes change colour on reduction, which living cells bring about.

Series [3] concerns the target T1, Proteasome Macropain subunit MB1 (Homo sapiens, UniProt P28074).
T1 sequence (P28074 whole entry): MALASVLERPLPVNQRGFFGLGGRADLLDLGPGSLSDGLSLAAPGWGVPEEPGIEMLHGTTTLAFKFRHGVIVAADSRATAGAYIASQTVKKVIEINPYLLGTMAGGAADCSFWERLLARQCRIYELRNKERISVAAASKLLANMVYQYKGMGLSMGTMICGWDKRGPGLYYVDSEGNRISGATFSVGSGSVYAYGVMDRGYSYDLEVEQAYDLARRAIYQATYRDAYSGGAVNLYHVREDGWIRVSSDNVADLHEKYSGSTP
The series is described as follows: Inhibition of human hepatic cell derived 20s constitutive proteasome beta5 chymotrypsin-like activity using Suc-WLA-AMC as substrate preincubated for 15 mins followed by substrate addition and measured after 60 mins by fluorescence assay.

The subject of series [4] is RPMI-8226. The series is described as follows: Antiproliferative activity against human RPMI8226 cells after 72 hrs by MTS assay. It counts as functional, cell-based. Particulars: RPMI-8226, 72 h. The essentials:
as §1

Series [5] deals with MV4-11. The series can be described thus: Antiproliferative activity against human MV4-11 cells after 72 hrs by MTS assay. It is filed as functional, cell-based. The note with it: MV4-11, 72 h. Summed up:
as §1

A short description of series [6]: Stability in human liver microsomes assessed as parent compound remaining at 1 uM measured after 30 mins by LC-MS/MS analysis. It counts as ADME, Microsome. Particulars: read-out: Stability. Summed up:
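Test compound at […] incubated with human liver microsomes (1.0 mg/mL protein) in 0.1 M PBS pH 7.4 with 1 mM NADPH. Microsomes preincubated 5 min at 37 °C; reaction started by compound addition and sampled at 0, 10, 20 and 30 min. Stopped with ice-cold methanol containing internal standard, then centrifuged at 15000g for 10 min. Supernatant analysed by LC-MS; % remaining = analyte/IS peak-area ratio relative to 0 min.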

Series [7] has as its target T2, Proteasome Macropain subunit MB1 (Homo sapiens) (UniProt P28074).
T2 sequence (whole entry): T1 sequence (P28074 whole entry)
The series can be described thus: Inhibition of human hepatic cell derived 20s constitutive proteasome beta5 chymotrypsin-like activity at 10 uM using Suc-WLA-AMC as substrate preincubated for 15 mins followed by substrate addition and measured after 60 mins by fluorescence assay relative to control.

Series [8] addresses T3, Proteasome subunit beta type-8 (Homo sapiens, UniProt P28062).
T3 sequence (P28062 whole entry): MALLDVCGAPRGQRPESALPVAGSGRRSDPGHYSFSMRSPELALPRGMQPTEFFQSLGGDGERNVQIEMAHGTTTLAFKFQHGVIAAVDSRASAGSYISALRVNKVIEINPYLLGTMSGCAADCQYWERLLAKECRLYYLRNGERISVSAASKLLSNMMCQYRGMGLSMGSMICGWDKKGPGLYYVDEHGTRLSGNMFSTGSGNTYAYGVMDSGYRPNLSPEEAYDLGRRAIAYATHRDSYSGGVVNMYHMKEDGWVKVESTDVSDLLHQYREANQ
The series can be described thus: Inhibition of human peripheral blood derived 20s immunoproteasome beta5 chymotrypsin-like activity using […] as substrate preincubated for 15 mins followed by substrate addition and measured after 60 mins by fluorescence assay.

In series [9] the target is T4, Proteasome subunit beta type-9 (Homo sapiens, UniProt P28065).
T4 sequence (P28065 whole entry): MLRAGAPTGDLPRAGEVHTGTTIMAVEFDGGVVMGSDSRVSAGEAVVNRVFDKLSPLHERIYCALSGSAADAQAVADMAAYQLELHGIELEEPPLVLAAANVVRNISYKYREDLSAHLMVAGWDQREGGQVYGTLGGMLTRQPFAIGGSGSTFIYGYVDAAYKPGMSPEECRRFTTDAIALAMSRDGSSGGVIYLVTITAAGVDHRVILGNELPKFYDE
The series is described as follows: Inhibition of human peripheral blood derived 20s immunoproteasome beta1 caspase-like activity using Suc-PAL-AMC as substrate preincubated for 15 mins followed by substrate addition and measured after 60 mins by fluorescence assay.

As a reminder, the IC50 is the point on the concentration scale where inhibition reaches its midpoint. A lower IC50 goes with higher potency. As usually defined, the inhibition is the percentage by which the read-out fell short of the control.

For `CC(C)C[C@H](NC(=O)[C@H](Cc1ccccc1)NC(=O)c1cnccn1)B(O)O` [BORTEZOMIB], the IC50 in [1] is 0.517 µM.

Take `Cc1ccc(CNC(=O)[C@@H]2COCCCCCCOc3c(cnn3C)C(=O)N[C@@H](CC(=O)NCC(C)(C)C)C(=O)N2)cc1`: the IC50 in series [2] stood at 0.023 µM; in series [3] it was 0.03 µM; in series [4], 0.058 µM; in series [5], 0.055 µM.

Regarding `Cc1ccc(CNC(=O)[C@@H]2Cc3cn(c4ccccc34)CCCCCn3ccnc3C(=O)N[C@@H](CC(=O)NCC(C)(C)C)C(=O)N2)cc1`, the half-maximal inhibitory concentration (IC50) came out at 0.017 µM in series [2], 0.026 µM in series [3], 0.059 µM in series [4] and 0.052 µM in series [5].

As for `CCCCCCOC[C@H](NC(=O)[C@H](CC(=O)NCC(C)(C)C)NC(=O)c1cnn(C)c1CCC)C(=O)NCc1ccc(C)cc1`, the IC50 came to 0.064 µM in [2], 0.009 µM in series [3], 0.097 µM in series [4] and 0.073 µM in series [5]. For the same compound, in [6], the remaining at 0.5 h, 1 µM is less than 5%.

With `Cc1ccc(CNC(=O)[C@@H]2COCCCCCCOc3ccccc3C(=O)N[C@@H](CC(=O)NCC(C)(C)C)C(=O)N2)cc1`, the half-inhibitory concentration (IC50) in [2] stood at 0.037 µM; in series [3], 0.067 µM; in series [4], 0.175 µM; in [5], 0.076 µM.

Take `CC(C)C[C@H](NC(=O)[C@H](CCc1ccccc1)NC(=O)CN1CCOCC1)C(=O)N[C@@H](Cc1ccccc1)C(=O)N[C@@H](CC(C)C)C(=O)[C@@]1(C)CO1` [CARFILZOMIB]: the half-inhibitory concentration (IC50) in [2] is less than 0.001 µM; in series [4] it was 0.002 µM.

For the compound `COC[C@@H]1NC(=O)c2ccccc2OCCCCCCOC[C@@H](C(=O)NCc2ccccc2Cl)NC1=O`, the inhibition in series [7] came out at 34%.

With `Cc1ccc(CNC(=O)[C@@H]2COCCCCCCCc3c(cnn3C)C(=O)N[C@@H](CC(=O)NCC(C)(C)C)C(=O)N2)cc1`, the IC50 was 0.035 µM in series [8]; greater than 10 µM in series [9]; 0.015 µM in [2]; 0.029 µM in series [3]; 0.018 µM in series [4]; greater than 10 µM in series [1]. In series [5], this compound showed an IC50 of 0.021 µM. Further, the remaining at 0.5 h, 1 µM in [6] was no less than 66%.

In the case of `Cc1ccc(CNC(=O)[C@@H]2COCCCCCCCn3ccnc3C(=O)N[C@@H](CC(=O)NCC(C)(C)C)C(=O)N2)cc1`, the IC50 was 0.019 µM in [8]; greater than 10 µM in [9]; 0.006 µM in series [2]; 0.034 µM in series [3]; 0.015 µM in series [4]; greater than 10 µM in series [1]. The concentration for half-maximal inhibition (IC50) in series [5] was 0.012 µM. For the same compound, the remaining at 0.5 h, 1 µM in series [6] was less than 20%.

Compound `O=C1N[C@@H](CCc2ccccc2)C(=O)N[C@H](C(=O)NCc2ccccc2Cl)COCCCCCCOc2ccccc21` had an inhibition in series [7] of 36.7%.

`Cc1ccc(CNC(=O)[C@@H]2COCCCCCCOc3ccccc3C(=O)N[C@@H](CCc3ccccc3)C(=O)N2)cc1`: in [7], the inhibition came out at 38.4%.

`CC(C)(C)CNC(=O)C[C@@H]1NC(=O)c2ccccc2OCCCCCCOC[C@@H](C(=O)NCc2ccccc2Cl)NC1=O`: the IC50 is 0.343 µM in [2], 0.127 µM in series [3], 0.301 µM in series [4] and 0.718 µM in [5].

As to `CC(C)(C)CNC(=O)C[C@@H]1NC(=O)c2ccccc2OCCCCCCOC[C@@H](C(=O)NCc2ccccc2)NC1=O`, in [3], the concentration for half-maximal inhibition (IC50) worked out at 0.66 µM.

`Cc1ccc(CNC(=O)[C@H]2NC(=O)[C@H](CC(=O)NCC(C)(C)C)NC(=O)c3nccn3CCCCCCCO[C@H]2C)cc1`: the IC50 in series [2] was 0.22 µM; in series [3] it was 0.05 µM; in series [4], 0.027 µM; in series [5], 0.208 µM.
